Reference: paper PMC12398596 (Nature Communications, 2025)

Columns and labels:
[1] = test system: Msr1 mRNA in BV2 cells; assay: Msr1 mRNA in BV2 cells, rt-qPCR; format: cell-based, mouse; details: for expression of Msr1 mRNA, TLR agonists (in words): LPS 1.0 μg/mL, Pam2CSK4 1.0 μM, zymosan A 50 μg/mL, flagellin 200 nM
[2] = test system: Marco mRNA in BV2 cells; assay: Marco mRNA in BV2 cells, rt-qPCR; format: cell-based, mouse; details: for expression of Marco mRNA, TLR agonists (in words): LPS 1.0 μg/mL, Pam2CSK4 1.0 μM, flagellin 200 nM
[3] = test system: sAβ42; assay: Tyndall effect of sAβ42 with compounds; format: physicochemical; details: PBS; for Tyndall effect of sAβ42 on addition of compound: imaged immediately after mixing; for Tyndall effect of compound itself (self-aggregation): compound alone
[4] = test system: Aβ plaque; assay: Local hippocampus injection, Aβ plaque by Thioflavin S, APP/PS1 mice; format: in vivo, APP/PS1 transgenic mice; details: 9-month-old APP/PS1, hippocampus, 100 μM 300 nL, 5 d, mean ± SD
Method in brief: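 APP/PS1 mice (9 or 16 months) under pentobarbital (50 mg/kg) received stereotaxic injections of test compound (100 μM, 300 nL saline, with Alexa Fluor 594) into right dorsal hippocampus (AP −2.2, ML +1.5, DV −1.9 mm) and reference into left. Meloxicam 5.0 mg/kg s.c. given pre-surgery and every 12 h for 3 days. Perfusion-fixed at 5 or 10 days, DAPI-counterstained. INJ/ADJ ratios compared between hemispheres.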

[5] = test system: Mrc1 mRNA in BV2 cells; assay: Mrc1 mRNA in BV2 cells, rt-qPCR; format: cell-based, mouse; details: for expression of Mrc1 mRNA, TLR agonists (in words): LPS 1.0 μg/mL, Pam3CSK4 1.0 μM, Pam2CSK4 1.0 μM, zymosan A 50 μg/mL
[6] = test system: sAβ42; assay: Dynamic light scattering, sAβ42 with compounds; format: physicochemical; details: PBS; for shift of sAβ42 particle size to single range around 100 nm: sAβ42 + compound
[7] = target: T1, fAβ42 (Homo sapiens, UniProt P05067); assay: PICUP-Western blot of fAβ42, antibody 4G8; format: biochemical; details: fAβ42 20 μM, 37 °C, P2CSKn result at 0.5 eq. (10 μM)
[8] = test system: fFITC-Aβ42; assay: LSCM re-assembly of fFITC-Aβ42 plaques; format: biochemical; details: fFITC-Aβ42 5.0 μM, compound 25 μM, PBS
[9] = test system: BV2 cells; assay: Phagocytosis of sFITC-Aβ42 in BV2 cells, flow cytometry; format: cell-based, mouse; details: sFITC-Aβ42 0.5 μM, 2 eq., 180 min, mean ± SD, n = 3
[10] = test system: BV2 cells; assay: Phagocytosis of fFITC-Aβ42 in BV2 cells, flow cytometry; format: cell-based, mouse; details: fFITC-Aβ42 0.5 μM, 8 eq., 180 min, mean ± SD, n = 3
[11] = test system: MARCO; assay: MARCO protein in BV2 cells, Western blot; format: cell-based, mouse; details: P2CSKn or Pam2CSK4 1.0 μM, 12 h
[12] = test system: MSR1; assay: MSR1 protein in BV2 cells, Western blot; format: cell-based, mouse; details: P2CSKn or Pam2CSK4 1.0 μM, 12 h
[13] = test system: NLRP3; assay: NLRP3 protein in BV2 cells, Western blot; format: cell-based, mouse; details: 1.0 μM, 12 h
[14] = test system: BV2 cells; assay: Treat & wash phagocytosis of fFITC-Aβ42 in BV2 cells; format: cell-based, mouse
[15] = test system: BV2 cells; assay: Normal vs treat & wash phagocytosis of sFITC-Aβ42 in BV2 cells; format: cell-based, mouse; details: mean ± SD, n = 3
[16] = test system: Aβ plaque; assay: Local cortex injection, Aβ plaque by Thioflavin S, APP/PS1 mice; format: in vivo, APP/PS1 transgenic mice; details: 13-month-old APP/PS1, cortex, 100 μM 300 nL, 5 d, mean ± SD
Method in brief: (§1)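 13-month APP/PS1 mice (C57BL/6 background) under sodium pentobarbital (50 mg/kg) received a unilateral stereotaxic cortical injection (AP +1.0, ML ±1.0, DV −1.0) of compound or reference (100 μM, 300 nL saline, with Hoechst 33342) at 50 nL/min. Perfusion-fixed (PBS, 4% PFA) at 2 or 5 days and sections immunostained. Ratio = signal at injection zone (>80% max dye) over adjacent zone (>200 μm away, <10% dye); 50 μm around needle track excluded.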

[17] = test system: Aβ plaque; assay: Local cortex injection, Aβ by antibody OC, APP/PS1 mice; format: in vivo, APP/PS1 transgenic mice; details: 13-month-old APP/PS1, cortex, 100 μM 300 nL, 5 d, mean ± SD
Method in brief: as §1

[18] = test system: Iba1; assay: Local cortex injection, Iba1, APP/PS1 mice; format: in vivo, APP/PS1 transgenic mice; details: 13-month-old APP/PS1, cortex, 100 μM 300 nL, 5 d, mean ± SD
Method in brief: as §1

[19] = test system: BV2 cells; assay: Phagocytosis of fluorescent microsphere in BV2 cells, flow cytometry; format: cell-based, mouse; details: fAβ42 0.5 μM
[20] = target: T1, fAβ42; assay: Dynamic light scattering, fAβ42 with P2CSKn, time-dependent; format: physicochemical
[21] = test system: BV2 cells; assay: RNA-seq of BV2 cells; format: cell-based, mouse
[22] = test system: caspase-3; assay: Cleaved caspase-3 in BV2 cells, Western blot; format: cell-based, mouse; details: sAβ42, fAβ42 0.5 μM; hPAβ42 1.0 μM P2CSKn + 0.5 μM sAβ42; 12 h
[23] = test system: primary microglia; assay: Phagocytosis of sFITC-Aβ42 in primary microglia, flow cytometry; format: cell-based, mouse
[24] = test system: BV2 cells; assay: Degradation of FITC-Aβ42 forms in BV2 cells; format: cell-based, mouse; details: for degradation of intracellular FITC-Aβ42: 0.5 μM FITC-Aβ42 forms, 180 min then washed
[25] = test system: TLR2, BV2 cells; assay: Phagocytosis of FITC-Aβ42 forms in TLR2-WT; format: cell-based, mouse; details: 0.5 μM, 30 min; for uptake in TLR2-knockdown BV2 cells: TLR2-siRNA; for uptake in BV2-NC cells: null-siRNA control
[26] = test system: TLR2; assay: Cellular colocalization of FITC-Aβ42/RhoB-P2CSKn/TLR2, LSCM; format: cell-based, mouse; details: RhoB-P2CSKn 1.0 μM, sFITC-Aβ42 0.5 μM, 1 h
[27] = target: T1, fAβ42; assay: ThT fluorescence kinetics of preformed fAβ42; format: biochemical; details: sAβ42 10 μM, 37 °C
[28] = test system: BV2 cells; assay: Colocalization of P2CSKn-pretreated sFITC-Aβ42 with LysoTracker Red in BV2 cells; format: cell-based, mouse; details: chloroquine 10 μM, 1 h pretreatment
[29] = 1.0 μM, 12 h, in the absence or presence of Aβ42 species
[30] = equimolar P2CSKn + fAβ42 (20 μM), whole sample, initial
[31] = fAβ42 only 20 μM, whole sample, 18.5 h
[32] = fAβ42 only 20 μM, whole sample, initial
[33] = fAβ42 only, supernatant, 18.5 h

## Flagellin
[1]
  expression of Msr1 mRNA, TLR agonists (in words): failed to upregulate
[2]
  expression of Marco mRNA, TLR agonists (in words): failed to upregulate

## Pam3CSK4-ahx-KLVFF-nal [P3CSKn]
[3]
  Tyndall effect of sAβ42 on addition of compound: didn’t facilitate that of sAβ42
  Tyndall effect of compound itself (self-aggregation): significant Tyndall effect

## Pam-KCKSKVFLKFK-ahx-nal [RP]
[4]
  INJ/ADJ TS: 1.12 ± 1.04

## Pam2CSK4
[5]
  expression of Mrc1 mRNA, TLR agonists (in words): significantly attenuated
[1]; [29]
  mRNA of Msr1 (in words): upregulated
[1]
  expression of Msr1 mRNA, TLR agonists (in words): substantially upregulated
[2]; [29]
  mRNA of Marco (in words): upregulated
[2]
  expression of Marco mRNA, TLR agonists (in words): upregulated
[3]
  Tyndall effect of sAβ42 on addition of compound: much less activity than P2CSKn
[6]
  shift of sAβ42 particle size to single range around 100 nm: did not occur
[7]
  oligomer alteration in fAβ42: not observed
[8]
  co-location with / reshaping of FITC-Aβ42 plaque: did not occur
[9]
  MFI180: 18911 ± 310
[10]
  MFI180: 24286 ± 520
  count180 (cells internalized FITC-Aβ42): 89.2 ± 0.3%
[11]
  protein level of MARCO (in words): significant increase
[12]
  protein level of MSR1 (in words): significant increase
[13]
  protein level of NLRP3 (in words): increased
[14]; 1.0 μM 6 h, washed, fFITC-Aβ42 0.5 μM 12 h, mean ± SD, n = 3
  phagocytosis of fFITC-Aβ42, treat & wash: 43.8 ± 4.1%
[14]; versus untreated fFITC-Aβ42
  increase in phagocytosis of fFITC-Aβ42, treat & wash: about 26%
[15]; compound 1.0 μM 6 h, washed, sFITC-Aβ42 0.5 μM 12 h
  phagocytosis of sFITC-Aβ42, treat & wash group: 24.0 ± 2.3%
[15]; sFITC-Aβ42 0.5 μM pretreated with compound 1.0 μM 30 min, 12 h
  phagocytosis of sFITC-Aβ42, normal group: 49.3 ± 4.1%
[16]
  INJ/ADJ TS: 0.85 ± 0.11
[17]
  INJ/ADJ OC: 1.05 ± 0.28
[18]
  INJ/ADJ Iba1: 5.79 ± 1.71

## Zymosan A
[5]
  expression of Mrc1 mRNA, TLR agonists (in words): significantly attenuated
[1]
  expression of Msr1 mRNA, TLR agonists (in words): substantially upregulated

## fAβ42: pre-formed fibrillar Aβ42
[5]; fAβ42 0.5 μM, after 30 min
  expression of Mrc1 mRNA (in words): significantly suppressed
[1]; fAβ42 0.5 μM, after 30 min
  expression of Msr1 mRNA (in words): significantly suppressed
[2]; fAβ42 0.5 μM, after 60 min
  expression of Marco mRNA (in words): significantly suppressed
[19]
  uptake of fluorescent microsphere (in words): time-dependently decreased
[20]; equimolar P2CSKn + fAβ42 (20 μM), whole sample, 0.5 h
  hydrodynamic diameter, bimodal range: 40–900 nm
[20]; [30]
  hydrodynamic diameter, population 2: ~700 nm
  hydrodynamic diameter, population 3: ~9000 nm
[20]; [31]
  hydrodynamic diameter, population 1: around 16 nm
  hydrodynamic diameter, population 2: ~136 nm
  hydrodynamic diameter, population 3 (dominant): ~6000 nm
[20]; [32]
  hydrodynamic diameter, population 1: about 40 nm
  hydrodynamic diameter, population 2: ~700 nm
  hydrodynamic diameter, population 3: ~6000 nm
[20]; [33]
  hydrodynamic diameter, species 1: around 107 nm
  hydrodynamic diameter, species 2: ~717 nm
[20]; fAβ42 only, supernatant, until 4.5 h
  hydrodynamic diameter, monomodal range: 40–85 nm
[21]; fAβ42 0.5 μM, BV2, 12 h
  phagosome-related genes, RNA-seq: significantly donwregulated
  –log2(FC) of Msr1, Marco and Mrc1: > 1
[21]; fAβ42 treatment, RNA-seq
  Tlr2, Tlr4 or Tlr5 expression: not significantly affected
[22]
  apoptosis of BV2 cells, cleaved caspase-3: significant apoptosis

## sFITC-Aβ42: soluble FITC-labeled Aβ42
[23]; sFITC-Aβ42 0.5 μM alone, within about 360 min
  cell population with engulfed sFITC-Aβ42: ~ 40%
[23]; sFITC-Aβ42 0.5 μM ± P2CSKn 1.0 μM
  intracellular accumulation of FITC-Aβ42: extremely low
[24]
  degradation of intracellular FITC-Aβ42: efficiently degraded
[25]
  uptake in TLR2-knockdown BV2 cells: 12.6%
  uptake in BV2-NC cells: ~ 27.3%
[26]
  co-localization of TLR2 with RhoB-P2CSKn and FITC-Aβ42: rarely observed

## KLVFFn
[6]
  shift of sAβ42 particle size to single range around 100 nm: did not occur
[7]
  oligomer alteration in fAβ42: not observed
[8]
  co-location with / reshaping of FITC-Aβ42 plaque: did not occur

## fFITC-Aβ42: pre-formed fibrillar FITC-Aβ42
[24]
  degradation of intracellular FITC-Aβ42: efficiently degraded
[25]
  uptake in TLR2-knockdown BV2 cells: 12.8%
  uptake in BV2-NC cells: ~ 39.2%

## Pam2KTK4-ahx-KLVFF-nal [P2KTKn]
[3]
  Tyndall effect of sAβ42 on addition of compound: didn’t facilitate that of sAβ42
  Tyndall effect of compound itself (self-aggregation): significant Tyndall effect

## sAβ42: soluble Aβ42
[6]; sAβ42 alone
  hydrodynamic diameter, peak 1: around 3 nm
  hydrodynamic diameter, peak 2: ~12 nm
[27]
  lag time of β-sheet formation: 6.5 h
[22]
  apoptosis of BV2 cells, cleaved caspase-3: significant apoptosis

## CCN(CC)CCCC(C)Nc1ccnc2cc(Cl)ccc12 (stereo not shown) [chloroquine]
[28]
  lysosome amount and level of phagocytosis of hybrid aggregates: significantly reduced
[24]; chloroquine pretreatment 10 μM, 1 h
  degradation of intracellular FITC-Aβ42, effect of inhibitor: almost completely abolished

## Pam3CSK4
[5]
  expression of Mrc1 mRNA, TLR agonists (in words): significantly attenuated
